The results in this text go back to ChEMBL document CHEMBL1140972, “Synthesis and structure-activity relationship of 3-phenylquinoxaline 1,4-di-N-oxide derivatives as antimalarial agents” (Eur J Med Chem, 2008).

Data set [1] is described as follows: Selectivity index, ratio of IC50 for human KB cells to IC50 for chloroquine-sensitive Plasmodium falciparum 3D7. The class given is toxicity, cell-based. To be noted: read-out: Ratio IC50. The gist of the method:
(§1)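 KB IC50 divided by the parasite IC50 (K1 or 3D7). KB cells seeded at 4×10^4 cells/mL in RPMI 1640 with 10% heat-inactivated FCS and grown 24 h. Triplicate dilution series then added for 72 h. AlamarBlue for 2–4 h, fluorescence ex 530/em 585 nm, IC50 by curve fit. Podophyllotoxin as positive control.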

Data set [2] in a line: Selectivity index, ratio of IC50 for human KB cells to IC50 for chloroquine-resistant Plasmodium falciparum K1. Format: toxicity, cell-based. To be noted: read-out: Ratio IC50. The gist of the method: as §1
A further data set has as its system KB. As to the kind of experiment: Cytotoxicity against human KB cells after 48 hrs by alamar blue assay. The class given is cell-based.
For data set [3], the system named is Plasmodium falciparum. Nature of the data set: Antimalarial activity after 48 hrs against chloroquine-sensitive Plasmodium falciparum 3D7 by [3H]hypoxanthine uptake. Format: functional, organism-based. The gist of the method: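 Asynchronous culture (65-75% rings, 0.5% parasitemia, 2.5% final hematocrit) in RPMI 1640 with 0.5% Albumax II, 0.2% glucose, 0.03% L-glutamine and 5 µM hypoxanthine. Triplicate wells with a 3-fold series of 10.0–0.0412 µg/mL; final DMSO ≤0.01%. 37 °C, 5% CO2: 24 h, then 0.2 µCi/well [3H]hypoxanthine for a further 24 h. Frozen, harvested, scintillation-counted. IC50 from curve fit; mean of 2–3 experiments.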

The test system of data set [4] is Plasmodium falciparum. Nature of the data set: Antimalarial activity after 48 hrs against chloroquine-resistant Plasmodium falciparum K1 by [3H]hypoxanthine uptake. The class given is functional, organism-based. Put shortly:
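Asynchronous P. falciparum K1 culture (65-75% ring stage, 0.5% parasitemia; chloroquine, pyrimethamine, cycloguanil resistant) at 2.5% hematocrit in RPMI 1640 with 0.5% Albumax II, glucose, L-glutamine, 5 µM hypoxanthine. Triplicate 3-fold dilutions 10.0–0.0412 µg/mL, DMSO ≤0.01% final, 37 °C, 5% CO2. [3H]-hypoxanthine (0.2 µCi/well) added at 24 h, incorporation counted after further 24 h. IC50 by curve fit, 2–3 experiments.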

A short description of data set [5]: Resistant index, ratio of IC50 for chloroquine-resistant Plasmodium falciparum K1 to IC50 for chloroquine-sensitive Plasmodium falciparum 3D7. The class given is functional. The gist of the method:
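IC50 against K1 divided by IC50 against 3D7 (drug-sensitive NF54 clone). Both from [3H]-hypoxanthine incorporation over 48 h: asynchronous cultures at 0.5% parasitemia, 2.5% hematocrit, 3-fold dilutions 10.0–0.0412 µg/mL in triplicate. Label added at 24 h. Means of 2–3 independent experiments.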

`N#Cc1c(-c2ccc(Cl)cc2)[n+]([O-])c2ccccc2[n+]1[O-]`: the selectivity ratio in data set [1] was 9.63; in data set [2], 23.6. Besides, the values for the IC50 in the data set with KB, in the data set on Plasmodium falciparum [3] and with Plasmodium falciparum [4] were 9730 nM, 1010 nM and 410 nM, respectively. In addition, the Ratio IC50 in data set [5] was found to be 0.41.
As to `Cc1ccc2c(c1)[n+]([O-])c(C#N)c(-c1ccc(Cl)cc1)[n+]2[O-]`, the selectivity ratio in data set [1] amounted to 19.3; in data set [2], 49.5. For the same molecule, the IC50 with KB amounted to 9250 nM; in the data set with Plasmodium falciparum [3], 480 nM; with Plasmodium falciparum [4], 190 nM. Moreover, the Ratio IC50 in data set [5] was determined as 0.39.
With `COc1ccc2c(c1)[n+]([O-])c(C#N)c(-c1ccc(F)cc1)[n+]2[O-]`, the selectivity ratio was 21.3 in data set [1] and 50.9 in data set [2]. For the same molecule, the values for the IC50 with KB, with Plasmodium falciparum [3] and in the data set with Plasmodium falciparum [4] were 18500 nM, 870 nM and 360 nM, respectively. In addition, the Ratio IC50 in data set [5] was determined as 0.42.
Consider `Cc1cc2c(cc1C)[n+]([O-])c(-c1ccc(F)cc1)c(C#N)[n+]2[O-]`, for which the values for the selectivity ratio in data set [1] and in data set [2] were 14.9 and 20.4, respectively. Besides, the IC50 in the data set on KB turned out to be 18800 nM; with Plasmodium falciparum [3], 1260 nM; with Plasmodium falciparum [4], 930 nM. Further, in data set [5], the Ratio IC50 came to 0.73.
As to `COc1ccc2c(c1)[n+]([O-])c(C#N)c(-c1ccc(Cl)cc1)[n+]2[O-]`, the selectivity ratio in data set [1] turned out to be 24; in data set [2], 37.5. Further, the values for the IC50 with KB, in the data set with Plasmodium falciparum [3] and in the data set with Plasmodium falciparum [4] were 17500 nM, 730 nM and 470 nM, respectively. The Ratio IC50 in data set [5] amounted to 0.64.
`N#Cc1c(-c2ccc(OC(F)(F)F)cc2)[n+]([O-])c2ccc(Cl)cc2[n+]1[O-]`: the selectivity ratio was 3.31 in data set [1] and 2.53 in data set [2]. The IC50 is 2350 nM in the data set with KB, 710 nM in the data set with Plasmodium falciparum [3] and 930 nM in the data set on Plasmodium falciparum [4]. Besides, the Ratio IC50 in data set [5] is 1.31.
In the case of `COc1ccc2c(c1)[n+]([O-])c(C#N)c(-c1ccccc1)[n+]2[O-]`, the selectivity ratio in data set [1] came to 7.12; in data set [2] it was 14.5. The IC50 is 10500 nM in the data set on KB, 1470 nM in the data set with Plasmodium falciparum [3] and 720 nM in the data set on Plasmodium falciparum [4]. Also, the Ratio IC50 in data set [5] was 0.49.
For the molecule `Cc1ccc2c(c1)[n+]([O-])c(C#N)c(-c1ccc(OC(F)(F)F)cc1)[n+]2[O-]`, the selectivity ratio in data set [1] was 10.8; in data set [2], 21.4. Further, the IC50 in the data set on KB is 8120 nM; with Plasmodium falciparum [3], 750 nM; with Plasmodium falciparum [4], 380 nM. In addition, in data set [5], the Ratio IC50 came out at 0.51.
